Measurements from ChEMBL document CHEMBL1781989, “Novel β-carboline-tripeptide conjugates attenuate mesenteric ischemia/reperfusion injury in the rat” (2011).
Non-standard residues stand in square brackets, D forms with d. Residues, ends and D or L forms follow the SMILES beside them. Tpi = O=C(O)[C@@H]1Cc2c([nH]c3ccccc23)CN1

Each compound was assayed on Mus musculus (assay: Analgesic activity in ICR mouse assessed as increase in pain threshold at 0.15 mmol/kg, po after 30 mins by tail flick method (reference value: 5.03 +/- 10.26 %)).
Assay type: functional
Work on `O=C(O)[C@H](Cc1c[nH]c2ccccc12)NC(=O)[C@H](Cc1ccccc1)NC(=O)[C@@H]1CCCN1C(=O)[C@@H]1Cc2c([nH]c3ccccc23)CN1` (H-[Tpi]PFW-OH) yielded an Activity of 23.17%.
Compound `O=C(O)[C@H](Cc1c[nH]c2ccccc12)NC(=O)[C@H](Cc1ccccc1)NC(=O)[C@H](Cc1ccc(O)cc1)NC(=O)[C@@H]1Cc2c([nH]c3ccccc23)CN1` (H-[Tpi]YFW-OH) has an Activity of 35.75%.
`N=C(N)NCCC[C@H](NC(=O)[C@@H]1Cc2c([nH]c3ccccc23)CN1)C(=O)N[C@@H](Cc1ccccc1)C(=O)N[C@@H](Cc1c[nH]c2ccccc12)C(=O)O` (H-[Tpi]RFW-OH) gave an Activity of 38.16%.
Compound `O=C(O)[C@H](Cc1c[nH]c2ccccc12)NC(=O)[C@H](Cc1ccccc1)NC(=O)[C@H](Cc1c[nH]c2ccccc12)NC(=O)[C@@H]1Cc2c([nH]c3ccccc23)CN1` (H-[Tpi]WFW-OH) has an Activity of 35.05%.
In the case of `O=C(O)CC[C@H](NC(=O)[C@@H]1Cc2c([nH]c3ccccc23)CN1)C(=O)N[C@@H](Cc1ccccc1)C(=O)N[C@@H](Cc1c[nH]c2ccccc12)C(=O)O` (H-[Tpi]EFW-OH), the Activity is reported as 18.24%.

Each compound was assayed on Mus musculus (assay: Analgesic activity in ICR mouse assessed as increase in pain threshold at 0.15 mmol/kg, po after 60 mins by tail flick method (reference value: 7.45 +/- 8.03 %)).
Assay type: functional
With `O=C(O)[C@H](Cc1c[nH]c2ccccc12)NC(=O)[C@H](Cc1ccccc1)NC(=O)[C@@H]1CCCN1C(=O)[C@@H]1Cc2c([nH]c3ccccc23)CN1` (H-[Tpi]PFW-OH) the Activity was 49.74%.
`O=C(O)[C@H](Cc1c[nH]c2ccccc12)NC(=O)[C@H](Cc1ccccc1)NC(=O)[C@H](Cc1ccc(O)cc1)NC(=O)[C@@H]1Cc2c([nH]c3ccccc23)CN1` (H-[Tpi]YFW-OH) gave an Activity of 41.18%.
`N=C(N)NCCC[C@H](NC(=O)[C@@H]1Cc2c([nH]c3ccccc23)CN1)C(=O)N[C@@H](Cc1ccccc1)C(=O)N[C@@H](Cc1c[nH]c2ccccc12)C(=O)O` (H-[Tpi]RFW-OH) showed an Activity of 35.13%.
Compound `O=C(O)[C@H](Cc1c[nH]c2ccccc12)NC(=O)[C@H](Cc1ccccc1)NC(=O)[C@H](Cc1c[nH]c2ccccc12)NC(=O)[C@@H]1Cc2c([nH]c3ccccc23)CN1` (H-[Tpi]WFW-OH) has an Activity of 36.45%.
Work on `O=C(O)CC[C@H](NC(=O)[C@@H]1Cc2c([nH]c3ccccc23)CN1)C(=O)N[C@@H](Cc1ccccc1)C(=O)N[C@@H](Cc1c[nH]c2ccccc12)C(=O)O` (H-[Tpi]EFW-OH) yielded an Activity of 17.23%.

Each compound was assayed on Mus musculus (assay: Analgesic activity in ICR mouse assessed as increase in pain threshold at 0.15 mmol/kg, po after 90 mins by tail flick method (reference value: 7.53 +/- 11.54 %)).
Assay type: functional
With `O=C(O)[C@H](Cc1c[nH]c2ccccc12)NC(=O)[C@H](Cc1ccccc1)NC(=O)[C@@H]1CCCN1C(=O)[C@@H]1Cc2c([nH]c3ccccc23)CN1` (H-[Tpi]PFW-OH) the Activity was 21.35%.
`O=C(O)[C@H](Cc1c[nH]c2ccccc12)NC(=O)[C@H](Cc1ccccc1)NC(=O)[C@H](Cc1ccc(O)cc1)NC(=O)[C@@H]1Cc2c([nH]c3ccccc23)CN1` (H-[Tpi]YFW-OH) gave an Activity of 43.23%.
Work on `N=C(N)NCCC[C@H](NC(=O)[C@@H]1Cc2c([nH]c3ccccc23)CN1)C(=O)N[C@@H](Cc1ccccc1)C(=O)N[C@@H](Cc1c[nH]c2ccccc12)C(=O)O` (H-[Tpi]RFW-OH) yielded an Activity of 46.08%.
`O=C(O)[C@H](Cc1c[nH]c2ccccc12)NC(=O)[C@H](Cc1ccccc1)NC(=O)[C@H](Cc1c[nH]c2ccccc12)NC(=O)[C@@H]1Cc2c([nH]c3ccccc23)CN1` (H-[Tpi]WFW-OH) showed an Activity of 35.19%.
With `O=C(O)CC[C@H](NC(=O)[C@@H]1Cc2c([nH]c3ccccc23)CN1)C(=O)N[C@@H](Cc1ccccc1)C(=O)N[C@@H](Cc1c[nH]c2ccccc12)C(=O)O` (H-[Tpi]EFW-OH) the Activity was 29.25%.

These compounds were tested on Mus musculus (assay: Analgesic activity in ICR mouse assessed as increase in pain threshold at 0.15 mmol/kg, po after 120 mins by tail flick method (reference value: 8.09 +/- 13.28 %)).
Assay type: functional
`O=C(O)[C@H](Cc1c[nH]c2ccccc12)NC(=O)[C@H](Cc1ccccc1)NC(=O)[C@@H]1CCCN1C(=O)[C@@H]1Cc2c([nH]c3ccccc23)CN1` (H-[Tpi]PFW-OH) gave an Activity of 18.79%.
Work on `O=C(O)[C@H](Cc1c[nH]c2ccccc12)NC(=O)[C@H](Cc1ccccc1)NC(=O)[C@H](Cc1ccc(O)cc1)NC(=O)[C@@H]1Cc2c([nH]c3ccccc23)CN1` (H-[Tpi]YFW-OH) yielded an Activity of 30.25%.
Work on `N=C(N)NCCC[C@H](NC(=O)[C@@H]1Cc2c([nH]c3ccccc23)CN1)C(=O)N[C@@H](Cc1ccccc1)C(=O)N[C@@H](Cc1c[nH]c2ccccc12)C(=O)O` (H-[Tpi]RFW-OH) yielded an Activity of 37.12%.
With `O=C(O)[C@H](Cc1c[nH]c2ccccc12)NC(=O)[C@H](Cc1ccccc1)NC(=O)[C@H](Cc1c[nH]c2ccccc12)NC(=O)[C@@H]1Cc2c([nH]c3ccccc23)CN1` (H-[Tpi]WFW-OH) the Activity was 28.55%.
Compound `O=C(O)CC[C@H](NC(=O)[C@@H]1Cc2c([nH]c3ccccc23)CN1)C(=O)N[C@@H](Cc1ccccc1)C(=O)N[C@@H](Cc1c[nH]c2ccccc12)C(=O)O` (H-[Tpi]EFW-OH) has an Activity of 39.23%.

These compounds were tested on Mus musculus (assay: Analgesic activity in ICR mouse assessed as increase in pain threshold at 0.15 mmol/kg, po after 150 mins by tail flick method (reference value: 9.02 +/- 12.19 %)).
Assay type: functional
`O=C(O)[C@H](Cc1c[nH]c2ccccc12)NC(=O)[C@H](Cc1ccccc1)NC(=O)[C@@H]1CCCN1C(=O)[C@@H]1Cc2c([nH]c3ccccc23)CN1` (H-[Tpi]PFW-OH) was tested, and the Activity was 25.05%.
With `O=C(O)[C@H](Cc1c[nH]c2ccccc12)NC(=O)[C@H](Cc1ccccc1)NC(=O)[C@H](Cc1ccc(O)cc1)NC(=O)[C@@H]1Cc2c([nH]c3ccccc23)CN1` (H-[Tpi]YFW-OH) the Activity was 28.87%.
Compound `N=C(N)NCCC[C@H](NC(=O)[C@@H]1Cc2c([nH]c3ccccc23)CN1)C(=O)N[C@@H](Cc1ccccc1)C(=O)N[C@@H](Cc1c[nH]c2ccccc12)C(=O)O` (H-[Tpi]RFW-OH) has an Activity of 29.38%.
`O=C(O)[C@H](Cc1c[nH]c2ccccc12)NC(=O)[C@H](Cc1ccccc1)NC(=O)[C@H](Cc1c[nH]c2ccccc12)NC(=O)[C@@H]1Cc2c([nH]c3ccccc23)CN1` (H-[Tpi]WFW-OH) showed an Activity of 16.69%.
`O=C(O)CC[C@H](NC(=O)[C@@H]1Cc2c([nH]c3ccccc23)CN1)C(=O)N[C@@H](Cc1ccccc1)C(=O)N[C@@H](Cc1c[nH]c2ccccc12)C(=O)O` (H-[Tpi]EFW-OH) was tested, and the Activity was 12.25%.

What follows are compounds tested on Mus musculus (assay: Analgesic activity in ICR mouse assessed as increase in pain threshold at 0.15 mmol/kg, po after 180 mins by tail flick method (reference value: 8.75 +/- 9.73 %)).
Assay type: functional
`O=C(O)[C@H](Cc1c[nH]c2ccccc12)NC(=O)[C@H](Cc1ccccc1)NC(=O)[C@@H]1CCCN1C(=O)[C@@H]1Cc2c([nH]c3ccccc23)CN1` (H-[Tpi]PFW-OH) showed an Activity of 15.68%.
`O=C(O)[C@H](Cc1c[nH]c2ccccc12)NC(=O)[C@H](Cc1ccccc1)NC(=O)[C@H](Cc1ccc(O)cc1)NC(=O)[C@@H]1Cc2c([nH]c3ccccc23)CN1` (H-[Tpi]YFW-OH) was tested, and the Activity was 20.94%.
`N=C(N)NCCC[C@H](NC(=O)[C@@H]1Cc2c([nH]c3ccccc23)CN1)C(=O)N[C@@H](Cc1ccccc1)C(=O)N[C@@H](Cc1c[nH]c2ccccc12)C(=O)O` (H-[Tpi]RFW-OH) was tested, and the Activity was 21.55%.
With `O=C(O)[C@H](Cc1c[nH]c2ccccc12)NC(=O)[C@H](Cc1ccccc1)NC(=O)[C@H](Cc1c[nH]c2ccccc12)NC(=O)[C@@H]1Cc2c([nH]c3ccccc23)CN1` (H-[Tpi]WFW-OH) the Activity was 14.23%.
Work on `O=C(O)CC[C@H](NC(=O)[C@@H]1Cc2c([nH]c3ccccc23)CN1)C(=O)N[C@@H](Cc1ccccc1)C(=O)N[C@@H](Cc1c[nH]c2ccccc12)C(=O)O` (H-[Tpi]EFW-OH) yielded an Activity of 12.32%.

Each compound was assayed on Mus musculus (assay: Antiinflammatory activity in ICR mouse assessed as inhibition of xylene-induced ear edema at 0.10 mmol/kg, po administered 30 mins before xylene challenge measured after 2 hrs relative to control).
Assay type: functional
Summary of the method: (§1)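 Male ICR mice (20 ± 2 g), randomised to test, vehicle (CMC) and aspirin (10 mg/kg oral) groups. Test agents given orally as CMC suspension. After 30 min, 0.03 mL xylene applied to both faces of the right ear, left ear as control. At 2 h mice were killed and 7 mm ear punches weighed. Edema is the right-minus-left weight, and inhibition is taken against vehicle.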
With `O=C(O)[C@H](Cc1c[nH]c2ccccc12)NC(=O)[C@H](Cc1ccccc1)NC(=O)[C@H](Cc1ccc(O)cc1)NC(=O)[C@@H]1Cc2c([nH]c3ccccc23)CN1` (H-[Tpi]YFW-OH) the inhibition in vivo at 100 µmol/kg was 32.9%.
`N=C(N)NCCC[C@H](NC(=O)[C@@H]1Cc2c([nH]c3ccccc23)CN1)C(=O)N[C@@H](Cc1ccccc1)C(=O)N[C@@H](Cc1c[nH]c2ccccc12)C(=O)O` (H-[Tpi]RFW-OH) showed an inhibition in vivo at 100 µmol/kg of 26.5%.

Each compound was assayed on Mus musculus (assay: Antiinflammatory activity in ICR mouse assessed as inhibition of xylene-induced ear edema at 0.05 mmol/kg, po administered 30 mins before xylene challenge measured after 2 hrs relative to control).
Assay type: functional
Summary of the method: as §1
Work on `O=C(O)[C@H](Cc1c[nH]c2ccccc12)NC(=O)[C@H](Cc1ccccc1)NC(=O)[C@H](Cc1ccc(O)cc1)NC(=O)[C@@H]1Cc2c([nH]c3ccccc23)CN1` (H-[Tpi]YFW-OH) yielded an inhibition in vivo at 50 µmol/kg of 16.2%.
`N=C(N)NCCC[C@H](NC(=O)[C@@H]1Cc2c([nH]c3ccccc23)CN1)C(=O)N[C@@H](Cc1ccccc1)C(=O)N[C@@H](Cc1c[nH]c2ccccc12)C(=O)O` (H-[Tpi]RFW-OH) was tested, and the inhibition in vivo at 50 µmol/kg was 11.3%.

What follows are compounds tested on Mus musculus (assay: Antiinflammatory activity in ICR mouse assessed as inhibition of xylene-induced ear edema at 0.15 mmol/kg, po administered 30 mins before xylene challenge measured after 2 hrs relative to control).
Assay type: functional
Summary of the method: as §1
`O=C(O)[C@H](Cc1c[nH]c2ccccc12)NC(=O)[C@H](Cc1ccccc1)NC(=O)[C@@H]1CCCN1C(=O)[C@@H]1Cc2c([nH]c3ccccc23)CN1` (H-[Tpi]PFW-OH) gave an inhibition in vivo at 150 µmol/kg of 47.3%.
Work on `O=C(O)[C@H](Cc1c[nH]c2ccccc12)NC(=O)[C@H](Cc1ccccc1)NC(=O)[C@H](Cc1ccc(O)cc1)NC(=O)[C@@H]1Cc2c([nH]c3ccccc23)CN1` (H-[Tpi]YFW-OH) yielded an inhibition in vivo at 150 µmol/kg of 50.9%.
Work on `N=C(N)NCCC[C@H](NC(=O)[C@@H]1Cc2c([nH]c3ccccc23)CN1)C(=O)N[C@@H](Cc1ccccc1)C(=O)N[C@@H](Cc1c[nH]c2ccccc12)C(=O)O` (H-[Tpi]RFW-OH) yielded an inhibition in vivo at 150 µmol/kg of 57%.
Compound `O=C(O)[C@H](Cc1c[nH]c2ccccc12)NC(=O)[C@H](Cc1ccccc1)NC(=O)[C@H](Cc1c[nH]c2ccccc12)NC(=O)[C@@H]1Cc2c([nH]c3ccccc23)CN1` (H-[Tpi]WFW-OH) has an inhibition in vivo at 150 µmol/kg of 51.5%.
`O=C(O)CC[C@H](NC(=O)[C@@H]1Cc2c([nH]c3ccccc23)CN1)C(=O)N[C@@H](Cc1ccccc1)C(=O)N[C@@H](Cc1c[nH]c2ccccc12)C(=O)O` (H-[Tpi]EFW-OH) showed an inhibition in vivo at 150 µmol/kg of 28.4%.

What follows are compounds tested on Mus musculus (assay: Antiinflammatory activity in po dosed ICR mouse assessed as inhibition of xylene-induced ear edema administered 30 mins before xylene challenge measured after 2 hrs).
Assay type: functional, organism-based
Summary of the method: as §1
In the case of `O=C(O)[C@H](Cc1c[nH]c2ccccc12)NC(=O)[C@H](Cc1ccccc1)NC(=O)[C@H](Cc1ccc(O)cc1)NC(=O)[C@@H]1Cc2c([nH]c3ccccc23)CN1` (H-[Tpi]YFW-OH), the inhibition is reported as “Dose-dependent effect”.
For `N=C(N)NCCC[C@H](NC(=O)[C@@H]1Cc2c([nH]c3ccccc23)CN1)C(=O)N[C@@H](Cc1ccccc1)C(=O)N[C@@H](Cc1c[nH]c2ccccc12)C(=O)O` (H-[Tpi]RFW-OH), the inhibition was “Dose-dependent effect”.
